A short description of series [1]: Apparent volume of distribution in Sprague-Dawley rat at 1 mg/kg, iv measured up to 8 hrs post dosing. The format is ADME, organism-based. The conditions noted are these: in vivo, read-out: Vz. The method, boiled down:
(§1)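 Male Sprague-Dawley rats, 8 weeks old, fasted overnight; iv dosing from a 1 mg/mL solution in 5% DMSO/40% PEG400/55% saline. Jugular-vein blood (~0.2 mL, heparinised) taken at 1, 5, 15, 30 min and 1, 2, 4, 6, 8 h; plasma held at -80 °C until analysis; n=3.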

In series [2] the test system is Mast/stem cell growth factor receptor Kit (Homo sapiens), P10721 [D816V]. Put plainly: Inhibition of TEL-fused cKIT D816V mutant (unknown origin) expressed in mouse BA/F3 cells assessed as cell growth inhibition after 72 hrs by cell titer-glo assay. The format is cell-based. The method, boiled down:
(§2)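 Cells seeded at 3000 per well and exposed to serial compound dilutions for 72 h. Viability read by CellTiter-Glo luminescence and normalised to DMSO controls; mean of three independent measurements. BaF3 lines kept IL-3-free in RPMI 1640/10% FBS after retroviral transduction and puromycin selection. GIST lines grown in DMEM/10% FBS.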
In general terms: ATP-based viability assays read luminescence as a measure of living cells.

For series [3], the system named is Mast/stem cell growth factor receptor Kit (Homo sapiens), P10721 [V559D,T670I]. Put plainly: Inhibition of TEL-fused cKIT T670I/V559D double mutant (unknown origin) expressed in mouse BA/F3 cells assessed as cell growth inhibition after 72 hrs by cell titer-glo assay. It is filed as cell-based. The method, boiled down:
as §2

Series [4] can be described thus: Half life in Sprague-Dawley rat at 1 mg/kg, iv measured up to 8 hrs post dosing. The format is ADME, organism-based. The conditions noted are these: in vivo. In a few lines:
as §1

The target of series [5] is Macrophage colony-stimulating factor 1 receptor (Homo sapiens) (UniProt P07333). Put plainly: Inhibition of TEL-fused partial length human CSF1R expressed in mouse BA/F3 cells after 72 hrs by cell titer-glo assay. It is filed as cell-based. The method, boiled down: as §2
Sequence of Macrophage colony-stimulating factor 1 receptor (Homo sapiens) (P07333 whole entry, the tested form may be a part): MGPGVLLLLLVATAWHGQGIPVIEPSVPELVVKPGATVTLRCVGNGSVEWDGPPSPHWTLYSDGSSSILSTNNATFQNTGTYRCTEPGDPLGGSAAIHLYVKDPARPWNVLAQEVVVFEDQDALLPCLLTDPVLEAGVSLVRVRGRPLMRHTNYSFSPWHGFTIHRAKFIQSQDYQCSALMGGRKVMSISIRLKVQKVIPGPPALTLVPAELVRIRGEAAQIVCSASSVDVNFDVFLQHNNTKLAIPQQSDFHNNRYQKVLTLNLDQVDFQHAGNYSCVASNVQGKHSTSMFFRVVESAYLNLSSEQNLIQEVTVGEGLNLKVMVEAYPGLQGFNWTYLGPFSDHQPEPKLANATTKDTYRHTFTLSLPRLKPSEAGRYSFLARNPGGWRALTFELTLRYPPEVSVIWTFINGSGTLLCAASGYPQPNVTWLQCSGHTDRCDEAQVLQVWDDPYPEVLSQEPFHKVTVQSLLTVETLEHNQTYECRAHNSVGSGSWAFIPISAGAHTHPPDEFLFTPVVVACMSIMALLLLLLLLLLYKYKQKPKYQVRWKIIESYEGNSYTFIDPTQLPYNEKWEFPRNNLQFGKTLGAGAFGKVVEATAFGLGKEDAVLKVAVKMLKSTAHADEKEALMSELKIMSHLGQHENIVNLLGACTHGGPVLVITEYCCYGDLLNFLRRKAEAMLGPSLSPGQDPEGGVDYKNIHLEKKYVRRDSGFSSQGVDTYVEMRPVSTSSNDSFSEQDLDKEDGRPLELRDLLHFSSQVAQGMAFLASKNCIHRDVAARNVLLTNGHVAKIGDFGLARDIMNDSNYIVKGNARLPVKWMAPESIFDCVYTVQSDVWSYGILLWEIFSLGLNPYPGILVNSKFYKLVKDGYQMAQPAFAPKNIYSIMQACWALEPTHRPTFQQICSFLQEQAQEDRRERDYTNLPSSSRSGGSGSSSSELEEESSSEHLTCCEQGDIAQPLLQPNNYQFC
The subject of a further series is GISTT1. Put plainly: Induction of apoptosis in human GISTT1 cells assessed as increase in cleaved PARP levels after at 30 nM 24 hrs by Western blot analysis. It is filed as functional, cell-based. The method, boiled down:
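GIST-T1 or GIST-5R cells in DMEM with 10% FBS were exposed to serially diluted compound for 24 h. Apoptosis was assessed by western blot with PARP and GAPDH antibodies.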

Series [6] has as its system BaF3. Put plainly: Antiproliferative against mouse BA/F3 cells harboring TEL-fused cKIT T670I mutant allografted in nu/nu mouse assessed as tumor growth inhibition at 25 to 100 mg/kg, ip administered daily for 10 days by Ki-67 staining based microscopic analysis. The format is functional, organism-based. The method, boiled down:
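Tumours from BaF3-TEL-cKIT-T670I subcutaneous xenografts in nu/nu mice after 10 days of daily IP dosing (25–100 mg/kg/d). Sections underwent citrate pH 6.0 microwave antigen retrieval and casein block, then anti-Ki-67 mouse mAb 1:50 overnight at 4 °C. Detection with DAB and haematoxylin counterstain.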

The test system of series [7] is BaF3. Put plainly: Antitumor activity against TEL-fused cKIT T670I mutant expressing mouse BA/F3 cells allografted in nu/nu mouse assessed as tumor growth inhibition dosed daily via intaperitoneal route after 10 days. It is filed as functional, organism-based. The method, boiled down: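 Female nu/nu mice, 5 weeks old at purchase, given 1 million BaF3-TEL-cKIT-T670I cells in PBS/Matrigel 1:1 subcutaneously on the right flank. At tumour volume 200–400 mm3, randomised into groups of 7 and dosed IP daily for 10 days (25, 50, 100 mg/kg/d or vehicle: 0.5% methylcellulose/0.4% Tween80 in water). Tumour volume (W2×L/2) and body weight recorded daily.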

A short description of series [8]: Toxicity in nu/nu mouse xenografted with TEL-fused cKIT T670I mutant expressed in mouse BA/F3 cells assessed as body weight reduction at 25 to 100 mg/kg/day, ip after 10 days. It is filed as organism-based. The conditions noted are these: in vivo, 240 h. In a few lines:
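Female nu/nu mice, 5 weeks old on purchase, injected subcutaneously in the right flank with 1×10^6 BaF3-TEL-cKIT-T670I cells in PBS/Matrigel 1:1. At 200–400 mm³ tumours, mice were randomized to 7 per group. They then got 25, 50 or 100 mg/kg/day ip or vehicle (0.5% methylcellulose/0.4% Tween80 in water) for 10 days. Body weight was recorded daily relative to initial weight.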

The nature of series [9]: Cytotoxicity mouse BA/F3 cells assessed as cell growth inhibition after 72 hrs by cell titer-glo assay. The format is cell-based, BaF3. In a few lines:
as §2

Series [10] concerns the target T1, Mast/stem cell growth factor receptor Kit (Homo sapiens, UniProt P10721, T670I). Put plainly: Inhibition of cKIT T670I mutant in human GIST-5R cells assessed as downregulation of ERK phosphorylation at T202/204 after 1 hr by Western blot analysis. It is filed as cell-based. In a few lines:
(§3)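 GIST-T1 or GIST-5R cells in DMEM with 10% FBS were treated with serially diluted compound for 1 h. Cells were then lysed and analysed by western blotting.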
On the technique in general: A western blot detects proteins with antibodies after separation by electrophoresis.

Series [11] deals with T1, Mast/stem cell growth factor receptor Kit. Put plainly: Inhibition of His-tagged cKIT T670I mutant (544 to 935 residues) (unknown origin) expressed in Sf9 cells using Poly(4:1 Glu, Tyr) peptide as substrate after 1 hr by ADP-glo kinase assay.
In series [12] the target is Receptor-type tyrosine-protein kinase FLT3 (Homo sapiens) (UniProt P36888). Put plainly: Inhibition of TEL-fused partial length human FLT3 expressed in mouse BA/F3 cells after 72 hrs by cell titer-glo assay. The format is cell-based. The method, boiled down:
as §2

Series [13] deals with Proto-oncogene tyrosine-protein kinase receptor Ret (Homo sapiens) (UniProt P07949). Put plainly: Inhibition of partial length human RET expressed in bacterial expression system assessed as activity remaining at 1 uM by kinome scan assay.
Sequence of Proto-oncogene tyrosine-protein kinase receptor Ret (Homo sapiens) (P07949 whole entry): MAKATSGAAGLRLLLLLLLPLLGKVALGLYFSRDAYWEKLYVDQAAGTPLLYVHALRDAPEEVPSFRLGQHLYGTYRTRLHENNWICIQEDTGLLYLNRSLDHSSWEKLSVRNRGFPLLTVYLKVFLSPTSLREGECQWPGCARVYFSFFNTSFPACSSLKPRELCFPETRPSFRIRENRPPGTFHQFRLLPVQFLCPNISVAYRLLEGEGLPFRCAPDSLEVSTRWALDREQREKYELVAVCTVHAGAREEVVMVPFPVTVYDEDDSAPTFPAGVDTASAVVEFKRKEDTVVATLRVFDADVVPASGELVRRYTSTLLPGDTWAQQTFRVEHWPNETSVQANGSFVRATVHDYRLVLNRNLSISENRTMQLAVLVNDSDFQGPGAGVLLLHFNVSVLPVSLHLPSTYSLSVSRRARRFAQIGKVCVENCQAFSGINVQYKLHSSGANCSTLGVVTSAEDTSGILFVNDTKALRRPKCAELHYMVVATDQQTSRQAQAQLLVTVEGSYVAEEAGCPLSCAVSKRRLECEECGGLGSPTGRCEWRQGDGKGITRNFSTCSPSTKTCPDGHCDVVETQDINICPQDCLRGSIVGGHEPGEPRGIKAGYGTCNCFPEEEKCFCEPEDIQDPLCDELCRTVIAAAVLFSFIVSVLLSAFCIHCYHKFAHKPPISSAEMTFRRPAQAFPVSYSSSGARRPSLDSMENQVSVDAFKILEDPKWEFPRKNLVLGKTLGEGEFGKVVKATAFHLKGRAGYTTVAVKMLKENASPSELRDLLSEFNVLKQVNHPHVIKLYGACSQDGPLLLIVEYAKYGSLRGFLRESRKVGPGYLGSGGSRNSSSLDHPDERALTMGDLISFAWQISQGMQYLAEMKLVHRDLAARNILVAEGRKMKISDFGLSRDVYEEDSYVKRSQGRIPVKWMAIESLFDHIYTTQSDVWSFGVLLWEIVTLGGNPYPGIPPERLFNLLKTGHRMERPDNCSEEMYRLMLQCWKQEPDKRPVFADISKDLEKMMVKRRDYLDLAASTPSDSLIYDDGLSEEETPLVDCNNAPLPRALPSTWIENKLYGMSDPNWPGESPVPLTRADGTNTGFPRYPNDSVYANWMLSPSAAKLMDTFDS
Series [14] deals with T1, Mast/stem cell growth factor receptor Kit. Put plainly: Inhibition of cKIT T670I mutant in human GIST-5R cells assessed as downregulation of S6 phosphorylation at S235/236 after 1 hr by Western blot analysis. The format is cell-based. The method, boiled down: as §3
A short description of series [15]: Tmax in Sprague-Dawley rat at 1 mg/kg, iv measured up to 8 hrs post dosing. The conditions noted are these: in vivo. The format is ADME, organism-based. The method, boiled down: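 Male Sprague-Dawley rats, 8 weeks old, fasted overnight, dosed at 1 mg/kg iv from a 1 mg/mL stock in 5% DMSO/40% PEG400/55% saline. About 0.2 mL jugular blood taken into heparin at 1 min to 8 h. Plasma held at -80 °C until analysis. n = 3, mean reported.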

The source made the active and inactive calls. The calls are words filed in the database; no cut-off is given here. A value given as a limit tells only on which side of the number the result lay.

T1 sequence (P10721 26-976 T670I limits assumed): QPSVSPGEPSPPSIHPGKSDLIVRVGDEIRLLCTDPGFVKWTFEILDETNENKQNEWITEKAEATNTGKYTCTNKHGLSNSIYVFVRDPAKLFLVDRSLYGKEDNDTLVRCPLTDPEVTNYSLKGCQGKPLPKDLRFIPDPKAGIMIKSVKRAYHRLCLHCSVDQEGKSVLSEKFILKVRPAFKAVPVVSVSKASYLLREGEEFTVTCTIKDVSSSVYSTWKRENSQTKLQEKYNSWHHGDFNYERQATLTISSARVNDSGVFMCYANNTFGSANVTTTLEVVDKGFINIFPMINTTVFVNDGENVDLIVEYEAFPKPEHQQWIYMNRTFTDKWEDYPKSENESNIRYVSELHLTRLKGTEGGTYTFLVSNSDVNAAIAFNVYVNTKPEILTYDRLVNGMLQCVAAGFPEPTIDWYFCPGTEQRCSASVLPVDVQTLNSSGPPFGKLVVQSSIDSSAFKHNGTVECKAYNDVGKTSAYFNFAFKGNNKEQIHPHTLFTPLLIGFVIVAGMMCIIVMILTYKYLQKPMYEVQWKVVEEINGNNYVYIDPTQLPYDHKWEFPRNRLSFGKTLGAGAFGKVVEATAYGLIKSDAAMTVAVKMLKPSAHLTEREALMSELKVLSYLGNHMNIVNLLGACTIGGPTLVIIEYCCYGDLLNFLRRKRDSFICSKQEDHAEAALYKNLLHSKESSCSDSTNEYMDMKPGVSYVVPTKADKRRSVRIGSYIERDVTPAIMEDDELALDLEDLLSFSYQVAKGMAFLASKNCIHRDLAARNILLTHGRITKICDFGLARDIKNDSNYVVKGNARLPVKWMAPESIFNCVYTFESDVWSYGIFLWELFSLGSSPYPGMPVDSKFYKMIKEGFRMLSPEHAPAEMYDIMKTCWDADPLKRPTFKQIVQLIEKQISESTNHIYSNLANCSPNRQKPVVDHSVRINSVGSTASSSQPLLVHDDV
Sequence of Mast/stem cell growth factor receptor Kit (Homo sapiens), P10721 [V559D,T670I] (P10721 whole entry V559D/T670I, the tested form may be a part): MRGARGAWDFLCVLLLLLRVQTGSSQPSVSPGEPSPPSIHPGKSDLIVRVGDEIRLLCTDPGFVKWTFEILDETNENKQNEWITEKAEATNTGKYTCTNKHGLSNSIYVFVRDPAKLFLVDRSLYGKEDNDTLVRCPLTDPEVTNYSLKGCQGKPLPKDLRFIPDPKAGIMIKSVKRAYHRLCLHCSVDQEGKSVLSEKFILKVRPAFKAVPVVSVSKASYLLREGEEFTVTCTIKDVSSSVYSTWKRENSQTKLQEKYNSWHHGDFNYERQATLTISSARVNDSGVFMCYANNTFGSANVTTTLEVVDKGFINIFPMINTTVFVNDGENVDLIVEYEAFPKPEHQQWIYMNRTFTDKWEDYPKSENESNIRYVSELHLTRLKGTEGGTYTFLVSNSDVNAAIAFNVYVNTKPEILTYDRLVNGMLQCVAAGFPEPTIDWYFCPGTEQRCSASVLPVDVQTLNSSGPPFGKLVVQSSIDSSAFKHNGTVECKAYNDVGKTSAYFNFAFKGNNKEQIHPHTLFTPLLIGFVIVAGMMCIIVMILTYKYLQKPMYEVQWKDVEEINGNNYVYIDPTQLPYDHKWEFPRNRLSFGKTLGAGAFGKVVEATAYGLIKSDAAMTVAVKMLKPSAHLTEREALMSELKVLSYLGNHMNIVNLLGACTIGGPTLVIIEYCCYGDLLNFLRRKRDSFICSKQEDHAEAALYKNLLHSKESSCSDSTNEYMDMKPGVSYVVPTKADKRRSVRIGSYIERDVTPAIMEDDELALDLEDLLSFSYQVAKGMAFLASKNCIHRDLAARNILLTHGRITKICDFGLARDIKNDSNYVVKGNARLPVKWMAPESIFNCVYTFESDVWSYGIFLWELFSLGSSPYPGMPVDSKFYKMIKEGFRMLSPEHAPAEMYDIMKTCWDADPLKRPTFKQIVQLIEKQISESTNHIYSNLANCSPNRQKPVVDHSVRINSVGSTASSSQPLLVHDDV
Sequence of Mast/stem cell growth factor receptor Kit (Homo sapiens), P10721 [D816V] (P10721 whole entry D816V, the tested form may be a part): as the sequence (P10721 whole entry V559D/T670I, the tested form may be a part) above, with D559V, I670T, D816V counted along it
Sequence of Receptor-type tyrosine-protein kinase FLT3 (Homo sapiens) (P36888 whole entry, the tested form may be a part): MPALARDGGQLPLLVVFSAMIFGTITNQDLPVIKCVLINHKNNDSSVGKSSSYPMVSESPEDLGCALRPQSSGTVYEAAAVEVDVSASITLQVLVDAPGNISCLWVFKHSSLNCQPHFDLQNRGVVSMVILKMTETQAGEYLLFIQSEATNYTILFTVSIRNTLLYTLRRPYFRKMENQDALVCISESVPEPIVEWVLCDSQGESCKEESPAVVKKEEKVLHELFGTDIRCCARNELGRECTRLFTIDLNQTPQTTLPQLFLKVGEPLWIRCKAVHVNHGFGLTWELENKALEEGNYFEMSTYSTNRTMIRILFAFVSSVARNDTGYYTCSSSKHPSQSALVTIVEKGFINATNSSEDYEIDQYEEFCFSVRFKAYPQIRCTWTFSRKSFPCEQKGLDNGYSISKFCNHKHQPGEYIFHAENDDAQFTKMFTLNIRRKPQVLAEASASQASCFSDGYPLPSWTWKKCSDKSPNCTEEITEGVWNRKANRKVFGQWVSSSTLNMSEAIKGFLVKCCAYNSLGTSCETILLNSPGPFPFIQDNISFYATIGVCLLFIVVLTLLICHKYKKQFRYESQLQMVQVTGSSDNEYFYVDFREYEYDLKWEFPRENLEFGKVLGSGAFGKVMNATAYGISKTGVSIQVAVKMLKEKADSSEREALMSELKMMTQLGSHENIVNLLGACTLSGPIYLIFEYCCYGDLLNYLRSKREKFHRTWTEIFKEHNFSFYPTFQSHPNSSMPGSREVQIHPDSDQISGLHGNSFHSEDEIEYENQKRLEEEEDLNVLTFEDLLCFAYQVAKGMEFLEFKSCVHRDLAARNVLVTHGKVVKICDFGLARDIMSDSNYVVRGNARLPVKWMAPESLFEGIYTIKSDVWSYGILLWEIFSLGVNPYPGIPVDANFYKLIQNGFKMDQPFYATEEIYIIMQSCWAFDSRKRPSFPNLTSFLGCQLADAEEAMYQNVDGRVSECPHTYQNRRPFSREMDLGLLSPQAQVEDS

One may read the GI50 as the concentration at which growth is held to half of that of the control. Broadly, the half-life is the time in which the quantity being followed falls by half. A low value points to rapid decline. As usually defined, the EC50 is the concentration needed to bring the measured effect to its halfway point. What is called IC50 is the concentration that gives 50% inhibition. A lower IC50 goes with higher potency. The Tmax is the time at which the peak concentration occurs. Regarding `CCC(=O)NCC1CCN(c2ccc(NC(=O)Nc3cccc(Oc4ccnc5cc(OC)c(OC)cc45)c3)cc2C(F)(F)F)CC1`, in [1], the Vd turned out to be 7.91 L/kg. For the same compound, the GI50 in series [2] stood at 670 nM; in series [3], 73 nM; in series [5], 110 nM; in [12], 99 nM. Besides, the half-life in series [4] was 2.04 h. For the same compound, the result in the series with GISTT1 was Active. Besides, in the series on BaF3 [6], the TGI result is “Active”. The TGI entry with BaF3 [7] is “Dose-dependent effect”. Moreover, the Activity entry is “Non-Toxic” in series [8] and 0% in [13]. Besides, the GI50 at 72 h in series [9] is more than 10000 nM. Also, the EC50 in series [10] and in [14] was less than 100 nM each time. This compound displayed an IC50 in [11] of 99 nM. For the same compound, in series [15], the Tmax amounted to 1.02 min.

For the origin of these results see ChEMBL document CHEMBL4428071 (J Med Chem, 2016).
